Screening data deposited in PubChem BioAssay by several laboratories.
In the library only some 2.4% were active in any assay of this set; here they are far more common.
TPT1 inh: Candida albicans TPT1 enzyme inhibitors, primary screen, biochemical, fluorescence polarization; tRNA 2'-phosphotransferase TPT1 (Candida albicans SC5314); recombinant caTPT1, FP RNA substrate dephosphorylation; inhibition, % at 5 µM; actives 0.81% (n = 300,000); AID 1962, 2009;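 active = inhibition above the mean of all tested compounds plus 3 SD, set per screening campaign, cut at about 24% in these data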;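 also: plate controls were DMSO alone for no effect and ferristatin control at 100 nM for full effect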
HNF4A DNA FP: change in binding of human HNF4A to DNA, primary screen, biochemical, fluorescence polarization, FITC-DNA; actives 0.3% (n = 360,000); 1 h; Hepatocyte nuclear factor 4-alpha (Homo sapiens), P41235; AID 1224865, 2016; activity change, % at 10 µM; in the data active = activity change above about 30%, passing the limit was not always enough
Rin1-Abl PPI inh: inhibitors of Rin1-Abl protein binding, primary screen, biochemical, TR-FRET | Tyrosine-protein kinase ABL1 (Homo sapiens) + Ras and Rab interactor 1 (Homo sapiens), … | inhibition, % at 7.35 µM | actives 0.4% (n = 360,000); in the data active = inhibition above about 5%, passing the limit was not always enough
Neddyl block: inhibitors of cullin neddylation, primary screen, biochemical, TR-FRET, uHTS, NAE and Ubc12 | NEDD8-conjugating enzyme Ubc12 (Homo sapiens) + NEDD8-activating enzyme E1 regulatory … | inhibition, % at 25 µM | actives 0.58% (n = 360,000) | AID 651699, 2012; in the data active = inhibition above about 36%
Target sequence (P61081 whole entry, looked up): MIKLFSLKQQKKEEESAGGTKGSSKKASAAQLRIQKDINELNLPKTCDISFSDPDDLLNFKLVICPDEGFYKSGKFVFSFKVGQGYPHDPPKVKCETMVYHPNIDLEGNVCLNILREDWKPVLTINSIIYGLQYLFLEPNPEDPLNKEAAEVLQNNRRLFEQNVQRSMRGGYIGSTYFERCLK
Target sequence (Q13564 whole entry, looked up): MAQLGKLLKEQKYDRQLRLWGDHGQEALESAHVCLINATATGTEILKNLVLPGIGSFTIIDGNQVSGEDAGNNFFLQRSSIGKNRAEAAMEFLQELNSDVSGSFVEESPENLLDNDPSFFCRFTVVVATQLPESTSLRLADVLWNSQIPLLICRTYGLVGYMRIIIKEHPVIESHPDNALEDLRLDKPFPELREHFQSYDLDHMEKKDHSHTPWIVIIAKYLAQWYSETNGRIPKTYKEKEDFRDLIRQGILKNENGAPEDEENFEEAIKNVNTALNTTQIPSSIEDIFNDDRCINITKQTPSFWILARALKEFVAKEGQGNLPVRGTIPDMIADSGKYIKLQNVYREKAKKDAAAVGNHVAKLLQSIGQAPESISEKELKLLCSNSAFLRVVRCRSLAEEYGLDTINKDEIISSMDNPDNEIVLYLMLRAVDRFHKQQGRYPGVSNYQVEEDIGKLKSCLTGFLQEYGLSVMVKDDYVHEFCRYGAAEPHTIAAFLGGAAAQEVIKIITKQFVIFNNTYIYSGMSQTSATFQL
Rpn11 inh: Rpn11 (PSMD14) deubiquitinase inhibitors, primary screen, biochemical, fluorescence polarization, uHTS. actives 0.59% (n = 360,000). inhibition, % at 20 µM. human 26S proteasome, Ub4-pepOG fluorescence polarization; 20S core pre-blocked with epoxomicin. 26S proteasome non-ATPase regulatory subunit 14 (Homo sapiens), O00487;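 active = inhibition at 20 µM, scaled to each plate's controls, above about 33%, limit read from the data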
CSN inh: inhibitors of CSN-mediated cullin deneddylation, primary screen, biochemical, fluorescence polarization, uHTS | Purified CSN, SCF-Nedd8-OG deneddylation | COP9 signalosome complex subunit 5 (Homo sapiens), Q92905 | actives 0.38% (n = 360,000) | inhibition, % at 12.5 µM;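 active = pattern-corrected inhibition above about 35%, with an unprinted fluorescence ratio check between 0.5 and 1.5, limit read from the data, passing the limit was not always enough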;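 also: 0% = enzyme with substrate and 100% = substrate without enzyme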
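Material: human Csn5 produced in HEK293T cells; Input: enzyme 0.24 nM; Reagent: SCFSkp2-Nedd8OG substrate at 10 nM final; Dosing: 12.5 µM compound; Incubation: 90 min reaction at room temperature; Detection: fluorescence polarization of the substrate; Evaluation: % inhibition of substrate cleavage by Csn5; Control set: substrate-only high control, full reaction low control.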
TPT1 inh confirm: Candida albicans TPT1 inhibitors, confirmation, biochemical, fluorescence polarization, triplicate; actives 74% (n = 2,400); inhibition, % at 5 µM; recombinant caTPT1, RNase T1 coupled; shares compounds with TPT1 inh; AID 2149, 2009;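 active = inhibition above the primary screen limit, the mean inhibition of all tested compounds plus 3 SD, cut at about 25% in these data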
RNase T1 inh: RNase T1 inhibitors, counter-screen for TPT1 inhibitor project, biochemical, fluorescence polarization. shares compounds with TPT1 inh. RNase T1 cleavage, 1536-well. inhibition, % at 5 µM. actives 83% (n = 2,400);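 active = inhibition above the solvent-only control well mean plus 3 SD, limit set per screening run, cut at about 23% in these data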;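 also: plate controls were DMSO wells with enzyme for no effect and wells without RNase T1 for full effect; inhibitors block cleavage so intact labeled substrate keeps polarization high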
The depositor's hits bear a star; x = no result given.

SMILES	TPT1 inh	HNF4A DNA FP	Rin1-Abl PPI inh	Neddyl block	Rpn11 inh	CSN inh	TPT1 inh confirm	RNase T1 inh
COC(=O)c1cc(NS(=O)(=O)c2ccc3c(c2)CCC(=O)N3)cc(C(=O)OC)c1	1	2	-3	21	7	5	x	x
CCc1sc(C(=O)N2CCN(C(=O)c3ccccc3)CC2)cc1C	x	1	0	-1	-2	-2	x	x
COc1cc(NC(=O)c2ccccc2)ccc1NC(=O)c1cc2ccccc2o1	-1	0	0	x	-2	3	x	x
CO/N=C/C(=N\Nc1ccccc1)C(=O)c1ccccc1	-6	6	2	0	4	-16	x	x
CN(C)c1ccc(NC(=O)Nc2cccc3ccccc23)cc1	0	-1	-1	24	2	0	x	x
CCCCCCCCC(=O)N/N=C(\C)c1ccc(O)cc1O	-4	-1	-6	35	-8	-6	x	x
CC(C)C(C(=O)O)N1C(=O)/C(=C/c2cccn2C)SC1=S (configuration not stated)	106*	88*	0	-55	x	66*	125*	134*
CCN1CCC2(CC1)C(C#N)=C(N)Oc1c2sc2nc(C)cc(C)c12	64*	6	-3	-11	13	9	16	25*
CC[n+]1c(/C=C/C=C/N(C(C)=O)c2ccccc2)sc2ccccc21	64*	-42	-14	-116	x	-86	68*	74*
Cn1c(N/N=C/c2cc3ccccc3nc2Cl)nc2ccccc21	69*	60*	-2	6	10	11	10	19
CC1OC23CCCCC2C(C#N)(C(=N)O3)C1(C#N)C#N (configuration not stated)	-12	3	-1	24	-17	-5	x	x
Cc1ccc(/C=N\NC(=O)C2CN(S(=O)(=O)c3ccccc3)CCN2S(=O)(=O)c2ccccc2)cc1 (configuration not stated)	1	-4	1	2	-6	-6	x	x
Cn1c(=O)c2c(nc(NCc3ccco3)n2Cc2ccc(Cl)cc2Cl)n(C)c1=O	0	-4	-1	0	-5	4	x	x
COc1ccc(NC(=O)C2Cc3c(-c4ccc(Cl)cc4)ccnc3O2)cc1OC (configuration not stated)	x	-2	-5	6	-3	0	x	x
C[C@@H]1CN([C@H](C)CO)C(=O)c2c(c3ccccc3n2C)-c2ccccc2CO[C@H]1CN(C)C(=O)c1cc(Cl)cc(Cl)c1	x	-2	0	-1	-3	4	x	x
CCCCN1C(=O)c2cccc3cc(O)cc(c23)C1=O	37*	-6	-3	9	-8	-3	42*	48*
Cc1cc(/C=C2\NC(=S)N(C)C2=O)ccc1N1CCCC1	137*	154	-5	-111	x	115	128*	122*
COc1ccc(C2=NN(C(=O)COC(=O)c3ccc(NC(=O)CC#N)cc3)C(c3ccco3)C2)cc1 (configuration not stated)	x	125	-1	-28	x	130	x	x
CCOc1ccccc1OCCC(=O)OCC(=O)c1ccc[nH]1	0	-3	3	0	-4	5	x	x
O=C(N/N=C/c1c(O)n(-c2ccc(Cl)cn2)c(=O)c2ccccc12)c1ccncc1	130*	72*	-4	-20	x	21	154*	143*
COc1ccccc1-c1cc(SC)c(C#N)c(=O)o1	5	0	-1	22	0	3	x	x
CCCC(=O)N1CCN(c2ccc(NC(=S)NC(=O)CC)cc2)CC1	0	0	2	-5	-6	2	x	x
COc1ccc(NC(=O)Nc2c(C)noc2-c2ccccc2)cc1	42*	-1	0	-1	0	6	6	11
O=c1[nH]c2ccccc2nc1/C=C(\O)c1cccs1	71*	104	-35	-22	17	10	117*	114*
COc1cc(/C=C(\C#N)C(=O)c2c[nH]c3ccccc23)cc(OC)c1O	128*	84*	0	-11	x	166	156*	143*
SMILES	TPT1 inh	HNF4A DNA FP	Rin1-Abl PPI inh	Neddyl block	Rpn11 inh	CSN inh	TPT1 inh confirm	RNase T1 inh
O=C(CCC(=O)N/N=C/c1ccc(Br)s1)NCc1ccccc1	-2	3	2	-11	-10	1	x	x
CCN(CC)C(=O)Cn1c(C)c(/C=C/c2cc[n+](C)cc2)c2ccccc21	108*	158	-76	-217	x	99*	108*	107*
NC(=O)c1c(NC(=O)c2ccccc2)sc2c1CCN(Cc1ccccc1)C2	71*	66	-2	21	x	46*	56*	66*
Cc1sc2nc(COC(=O)c3cccc(S(=O)(=O)N(C)c4ccccc4)c3)[nH]c(=O)c2c1C	52*	20	1	4	x	20	45*	55*
COc1ccc(-c2nc3ccccc3c(=O)[nH]2)cc1	-1	-2	2	-79	8	1	x	x
C[C@@H]1CN([C@H](C)CO)C(=O)CCCn2cc(nn2)CO[C@H]1CN(C)C(=O)Nc1ccc(C(C)(C)C)cc1	x	1	5	0	10	5	x	x
CSc1ccc(C2NC(=O)c3c(sc4c3CCN(C)C4)N2)cc1 (configuration not stated)	105*	54	-3	-51	x	46*	97*	101*
CN1CCS/C1=C/C=C1/SC(=S)N(Cc2ccccc2)C1=O	171*	146	-13	-394	x	76	169*	157*
Cn1c(O)c(N=Nc2ccc(F)cc2)c2ccccc21	6	2	-1	-4	7	-2	x	x
CCOC(=O)c1c(NC(=O)CSc2nnc(C)s2)sc2c1CCN(C)C2	98*	73*	-8	7	x	43*	97*	103*
CC(=O)Nc1ccc(C(=O)N/N=C/c2cc(Br)cc(Br)c2O)cc1	16	12	-1	20	22	5	x	x
Oc1sc(C=Nc2ccccc2)c2ccccc12	119*	24	-10	-75	x	28	105*	104*
